Bioassay records (PubChem)
In the library only some 2.6% were active in any assay of this set; here they are far more common.
OX1R antag-1 – OX1R (human) antagonism; OX1R-expressing cells, FRET antagonist read-out; 330,000 compounds, 1.8% hits; O43613; inhibition, % at 6.6 µM; AID 485270; in the data active means inhibition mostly above about 38%, no sharp cut-off; inactive means mostly below about 40%
Target sequence (O43613 whole entry, looked up): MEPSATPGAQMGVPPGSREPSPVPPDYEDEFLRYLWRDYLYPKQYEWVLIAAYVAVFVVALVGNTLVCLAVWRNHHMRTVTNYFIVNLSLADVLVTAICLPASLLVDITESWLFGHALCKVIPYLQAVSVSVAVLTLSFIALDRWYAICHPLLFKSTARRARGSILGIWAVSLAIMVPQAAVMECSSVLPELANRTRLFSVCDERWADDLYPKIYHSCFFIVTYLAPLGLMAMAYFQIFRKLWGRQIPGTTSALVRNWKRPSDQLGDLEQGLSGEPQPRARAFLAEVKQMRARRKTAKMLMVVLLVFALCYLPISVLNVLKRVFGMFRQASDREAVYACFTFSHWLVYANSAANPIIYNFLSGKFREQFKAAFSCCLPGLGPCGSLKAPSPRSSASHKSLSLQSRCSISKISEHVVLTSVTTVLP
CHO parental Ca – signal in parental CHO cells, OX1R antagonist counter-screen; parental CHO-K1, ATP-induced calcium, Fluo-8 fluorescence; inhibition, % at 5.6 µM; 330,000 compounds, 0.63% hits;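 active means inhibition above that plate's mean sample inhibition plus 3 SD, cut at about 26% in these data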
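Material – parental CHO cells · Reagent – ATP stimulus · Compound – single nominal dose of 5.6 µM per compound · Detection – Fluo-8 fluorescence · Read-out basis – percent inhibition of calcium signal · Controls – ATP-challenged DMSO wells low, unchallenged DMSO wells high · Repeats – no replicates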
V1aR counter – V1a receptor agonism, counter-screen for OXTR agonists; P37288; CHO-V1R cells, Fluo-8 calcium fluorescence, agonist mode; 0% DMSO, 100% 3 nM vasopressin; activation, % at 3 µM; 320,000 compounds, 0.25% hits;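 active means activation above the mean activation of all tested compounds plus 3 SD, per screening run, cut at about 20% in these data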;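 further: signal is peak over basal fluorescence ratio across a 100 second FLIPR read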
OXTR agonist – human OXTR agonism. P30559. CHO-OTR cells, Fluo-8 calcium fluorescence; normalized: DMSO 0%, oxytocin 100%. activation, % at 3 µM. 320,000 compounds, 0.32% hits. AID 2435;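 active means activation above the mean of all tested compounds plus 3 SD, cutoff set per screening run, cut at about 20% in these data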;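 further: peak over basal fluorescence ratio from a 100 s FLIPR kinetic read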
OX1R antag-2 – human HCRTR1 antagonism | inhibition, % at 5 µM | O43613 | CHO/OX1R cells, Fluo-8 calcium fluorescence, orexin A | 330,000 compounds, 0.43% hits;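 active means inhibition above its plate's threshold, mean inhibition of all tested compounds on the plate plus 3 SD, cut at about 37% in these data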
OXTR potentiate – human OXTR potentiation | P30559 | CHO-OTR cells, Fluo-8 calcium fluorescence, potentiator mode; 0% = oxytocin EC15, 100% = EC100 | activation, % at 3 µM | 320,000 compounds, 0.061% hits;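 active means activation above that plate's cutoff, the mean activation of tested compounds plus 3 SD, cut at about 6.6% in these data, passing the limit was not always enough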
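Assay system: CHO cell line stably expressing human OTR. Reagent: EC15 oxytocin agonist. Dosing: single dose, 3.0 µM nominal final compound concentration. Timing: compound 6 min at room temperature before oxytocin, 100 s read. Signal: kinetic Fluo-8 calcium fluorescence. Controls: oxytocin EC15 low and EC100 high.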
Of the large screens only hits and unclear results are named; the others gave an inactive call.

FC(F)C(F)(F)C(F)(F)C(F)(F)c1cc(-c2ccccc2)n[nH]1	OX1R antag-1 42, CHO parental Ca 87, OX1R antag-2 53
NC(=O)c1ccc(SCC(=O)OCC(=O)N2CCCC2=O)c([N+](=O)[O-])c1	OX1R antag-1 67
Cc1cc(C(F)(F)F)n(-c2ccc(N)cc2)n1	none
COc1cccc(CNC(=O)CCS(=O)(=O)c2cccc3nonc23)c1	OX1R antag-1 59.1
CCC1(c2ccc(F)cc2)NC(=O)N(CC(=O)Nc2cccnc2Cl)C1=O (centres undefined)	V1aR counter 30, OXTR agonist 23
Cc1nn(-c2ccccc2)c(N)c1Sc1cccc([N+](=O)[O-])c1	none
COc1ccccc1C(=O)C1Nc2ccccc2-c2nnc(SC)nc2O1 (centres undefined)	OX1R antag-1 50.2
COc1ccc(CNC(=S)Nc2cccc(F)c2)cc1	none
Cc1ccc(Cl)cc1N1CCN(C(=O)CSc2nnc3n2C(C)(C)Cc2ccccc2-3)CC1	OX1R antag-1 104.3, CHO parental Ca 76.6, OX1R antag-2 76.9
C/C(=N\Nc1cc(C)nc(-c2ccccc2O)n1)c1ccccc1O	none
O=C(CCN1CCOCC1)NNC(=O)c1ccc([N+](=O)[O-])cc1[N+](=O)[O-]	OX1R antag-1 48.6
CCOC(=O)[C@H]1[C@H]2COc3ccc(Cl)cc3[C@@H]2N2C(=O)CN(CC3CCCO3)C(=O)[C@@]12C (some centres undefined)	none
Cc1ccc(S(=O)(=O)N(CC(=O)N2CCc3ccccc3C2)c2ccc(Cl)c(Cl)c2)cc1	none
CC(Cc1ccc(Cl)cc1)N1CCC(n2nccc2NC(=O)C2CCCC2)CC1 (centres undefined)	none
COc1ccc(C2C(C(C)=O)=C(C)N=c3s/c(=C\c4ccco4)c(=O)n32)c(OC)c1 (centres undefined)	none
CN(CC(=O)Nc1cccc(S(=O)(=O)N2CCOCC2)c1)CC(=O)Nc1ccc(Cl)c(C(F)(F)F)c1	CHO parental Ca 49.5
Cc1ccc(S(=O)(=O)Oc2ccccc2/C=C2/SC(=O)NC2=O)cc1	OX1R antag-1 38
O=C(Nc1ccc(OC(F)F)c(Cl)c1)Nc1ccc2c(c1)OCO2	CHO parental Ca 36.5, OX1R antag-2 45.1
O=[N+]([O-])c1ccc(S(=O)(=O)N2CCN(Cc3c[nH]c4ccccc34)CC2)cc1	OX1R antag-1 49
COc1ccc(C2(C)NC(=O)N(CC(=O)c3cc(C)n(C4CC4)c3C)C2=O)cc1 (centres undefined)	V1aR counter 45.5, OXTR agonist 49.4, OX1R antag-2 52.3
O=C(COC(=O)C1CC2CCCC(C1)C2=O)NNC(=O)c1ccc([N+](=O)[O-])cc1 (centres undefined)	OX1R antag-1 69.2
C=CCn1c(SCC(=O)c2c(N)n(C)c(=O)n(C)c2=O)nnc1-c1ccoc1C	none
Cn1nnnc1SCc1csc(Nc2ccccc2)n1	none
O=C(Nc1ccccc1O)C(c1ccccc1)c1ccccc1	CHO parental Ca 66.8
O=C(COC(=O)CCc1ccc(S(=O)(=O)N2CCOCC2)cc1)NCc1ccc(Cl)cc1	none
CC(C)OC(=O)c1cc2ccccc2[nH]1	none
CCc1noc(C)c1C(=O)Nc1ccc(Cl)c(S(=O)(=O)N2CCCCC2)c1	none
CC(C)(C)OC(=O)NCCCCCNC(=O)c1[nH]cnc1C(=O)N[C@@H](Cc1ccccc1)C(=O)OC(C)(C)C	CHO parental Ca 40
CC(=O)Nc1ccccc1OCC(=O)c1cc(C)n(Cc2cccs2)c1C	CHO parental Ca 48.5, OX1R antag-2 55.3
CC1CCN(C(=O)c2ccc([N+](=O)[O-])o2)CC1	OX1R antag-1 43.8
Cc1sc2ncnc(NCC3COc4ccccc4O3)c2c1C (centres undefined)	CHO parental Ca 62
COc1ccccc1/C=C/C(=O)OCC(=O)N1CCc2ccccc21	OX1R antag-1 32
CCn1c(CCC(=O)N(C)CC(=O)Nc2cccc(F)c2)nc2cc(S(=O)(=O)N(C)C)ccc21	none
O=C(NCc1cccc(C(F)(F)F)c1)c1cccc2c1C(=O)c1ccc(N3CCC(Cc4ccccc4)CC3)cc1S2(=O)=O	V1aR counter 24, OXTR agonist 23
